# Measured values reported in paper PMC7161550 (British Journal of Pharmacology, 2020).
# Where two headings read alike, the source gives them in different places.
# Tests used:
# [1] = target: T1, rat brain fatty acid amide hydrolase (FAAH) (Rattus norvegicus, UniProt P97612); assay type: biochemical; conditions: read-out: IC50 [95% CI]
# T1 sequence (P97612 1-579): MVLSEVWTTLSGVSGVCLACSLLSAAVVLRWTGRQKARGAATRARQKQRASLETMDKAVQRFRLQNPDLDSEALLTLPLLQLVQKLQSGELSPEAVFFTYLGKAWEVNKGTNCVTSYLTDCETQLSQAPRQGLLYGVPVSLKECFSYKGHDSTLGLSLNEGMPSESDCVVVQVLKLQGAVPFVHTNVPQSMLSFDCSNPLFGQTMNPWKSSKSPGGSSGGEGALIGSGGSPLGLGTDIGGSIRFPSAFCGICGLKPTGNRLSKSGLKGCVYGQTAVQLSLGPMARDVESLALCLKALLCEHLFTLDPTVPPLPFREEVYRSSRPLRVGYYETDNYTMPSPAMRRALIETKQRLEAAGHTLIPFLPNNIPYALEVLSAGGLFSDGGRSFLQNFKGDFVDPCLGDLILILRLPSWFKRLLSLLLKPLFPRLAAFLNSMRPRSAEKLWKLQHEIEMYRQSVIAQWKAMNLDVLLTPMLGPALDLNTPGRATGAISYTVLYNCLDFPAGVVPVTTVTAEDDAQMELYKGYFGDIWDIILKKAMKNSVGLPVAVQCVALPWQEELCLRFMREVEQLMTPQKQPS
# How it was run: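 Rat brain membranes from Wistar rats, 10 μg protein, in 1 mM EDTA, 10 mM Tris, pH 7.6. Test compound at 1 nM–10 μM, pre-incubated with enzyme 5–60 min, or reaction started with enzyme when not pre-incubated. Substrate 2 μM AEA + 5 nM 3H‑AEA + 0.1% fatty acid-free BSA, 30 min at room temperature with agitation. Charcoal stop; supernatant 3H‑ethanolamine counted. Blank and vehicle controls; IC50 from normalized variable-slope sigmoidal fit.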
# [2] = target: T2, rat brain fatty acid amide hydrolase (Rattus norvegicus, UniProt P97612); experiment: FAAH progression curves, kinetic constants k obs and k inact/K I; assay type: biochemical; conditions: inhibition of rat brain FAAH, 37°C
# T2 sequence (P97612 1-579): T1 sequence (P97612 1-579)
# [3] = target: T3, human recombinant fatty acid amide hydrolase (FAAH) (Homo sapiens, UniProt O00519); experiment: FAAH activity in intact COS‐hFAAH cells; assay type: cell-based; conditions: for IC50: read-out: IC50 [95% CI]
# T3 sequence (O00519 1-579): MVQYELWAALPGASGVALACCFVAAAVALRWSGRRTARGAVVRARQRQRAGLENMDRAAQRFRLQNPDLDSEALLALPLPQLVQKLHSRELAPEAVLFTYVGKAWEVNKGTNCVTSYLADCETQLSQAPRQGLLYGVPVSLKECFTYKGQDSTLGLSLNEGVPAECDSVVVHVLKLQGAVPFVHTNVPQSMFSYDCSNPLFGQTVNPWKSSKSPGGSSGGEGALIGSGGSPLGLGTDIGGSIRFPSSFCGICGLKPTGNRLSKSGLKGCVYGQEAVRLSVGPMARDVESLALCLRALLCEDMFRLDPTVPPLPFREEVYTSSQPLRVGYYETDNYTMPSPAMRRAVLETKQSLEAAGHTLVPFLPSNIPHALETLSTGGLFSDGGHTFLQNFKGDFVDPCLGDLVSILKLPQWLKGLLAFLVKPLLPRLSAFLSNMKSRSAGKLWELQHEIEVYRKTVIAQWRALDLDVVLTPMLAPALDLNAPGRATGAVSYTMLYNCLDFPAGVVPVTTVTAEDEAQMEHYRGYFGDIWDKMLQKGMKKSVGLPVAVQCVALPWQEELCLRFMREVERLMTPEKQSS
# [4] = tested on: COS‐hFAAH cells; experiment: Quantification of compounds in COS‐hFAAH supernatant, cell lysates and medium; assay type: in vitro ADME; conditions: 1, 3 and 24 hr
# [5] = Protein binding to cell homogenates; assay type: in vitro ADME; conditions: 500 μg·ml^−1 of protein
# [6] = target: T4, mouse liver fatty acid amide hydrolase (FAAH) (Mus musculus, UniProt O08914); experiment: Ex vivo FAAH activity in mouse liver after oral administration; conditions: 0.1 mg·kg^−1 p.o., 1 hr after dosing
# T4 sequence (O08914 1-579): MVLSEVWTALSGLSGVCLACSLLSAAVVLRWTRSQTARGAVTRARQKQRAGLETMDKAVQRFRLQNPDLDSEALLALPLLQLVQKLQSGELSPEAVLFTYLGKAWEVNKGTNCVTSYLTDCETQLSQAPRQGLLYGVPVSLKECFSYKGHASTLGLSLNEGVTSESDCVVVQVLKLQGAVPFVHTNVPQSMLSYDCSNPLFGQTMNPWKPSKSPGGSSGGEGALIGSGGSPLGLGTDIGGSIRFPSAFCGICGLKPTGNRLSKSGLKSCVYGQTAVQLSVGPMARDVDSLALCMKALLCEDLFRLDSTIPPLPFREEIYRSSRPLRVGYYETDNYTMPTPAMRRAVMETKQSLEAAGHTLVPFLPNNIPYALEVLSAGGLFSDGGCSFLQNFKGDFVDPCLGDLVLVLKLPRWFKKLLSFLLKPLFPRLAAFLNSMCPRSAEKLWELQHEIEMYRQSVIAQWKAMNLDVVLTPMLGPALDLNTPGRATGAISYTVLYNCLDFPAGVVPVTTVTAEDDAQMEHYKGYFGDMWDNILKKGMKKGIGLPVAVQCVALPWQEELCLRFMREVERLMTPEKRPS
# How it was run: (§1)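 Liver and half-brain were collected into FAAH membrane buffer (3 mM MgCl2, 1 mM EDTA, 50 mM Tris HCl, pH 7.4) and stored at −20°C. Homogenates (15 μg protein brain, 5 μg liver) were pre-incubated 15 min at 37°C. AEA + 3H‑AEA + BSA was added for 10 min (brain) or 7 min (liver), then charcoal. Scintillation counting gave % remaining activity versus controls after blank subtraction.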
# [7] = target: T5, mouse brain fatty acid amide hydrolase (FAAH) (Mus musculus, UniProt O08914); experiment: Ex vivo FAAH activity in mouse brain after oral administration; conditions: 0.1 mg·kg^−1 p.o., 1 hr after dosing
# T5 sequence (O08914 1-579): T4 sequence (O08914 1-579)
# How it was run: as §1
# [8] = tested on: brain fatty acid amides (AEA, PEA, OEA); experiment: Fatty acid amides; assay type: in vivo; conditions: mouse brain, 8 hr
# How it was run: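 Frozen brains were thawed at 4°C and weighed. Each sample was extracted with chloroform:MeOH (2:1) plus 0.1 M phosphate buffer, pH 5.6. Deuterated internal standards were spiked in: AEA‑d8, PEA‑d4 and OEA‑d2 for the fatty acid amides, and 2‑AG‑d8 for 2‑AG.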
# [9] = tested on: 229 assays for receptors, enzymes, transporters, ion channels, hormones, growth factors and inflammatory mediators; assay type: binding; conditions: 10 and 50 μM
# [10] = target: T6, fatty acid amide hydrolase (Rattus norvegicus, UniProt P97612); experiment: Gel‐based competitive ABPP in vitro, TAMRA‐FP probe, rat brain fractions; assay type: biochemical; conditions: 1 hr
# T6 sequence (P97612 1-579): T1 sequence (P97612 1-579)
# How it was run: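 Rat brain membrane and soluble protein extracts (200 μg) were incubated 1 hr at room temperature with test compound at 1 nM–100 μM, DMSO vehicle or PMSF 3 mM. Active serine hydrolases were then labelled with TAMRA‑FP probe (2 μM final) for 1 hr at room temperature. Bands were visualized by in-gel fluorescence.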
# [11] = assay type: in vivo; conditions: rat, after BIA 10‐2474 10 mg·kg^−1 p.o.
structure (smiles),measurement,setting,value
O=C(Nc1cnccc1Cl)N1CCN(Cc2ccc3c(c2)OC(F)(F)O3)CC1 [JNJ‐42165279],IC50,[1]; pre‐incubation 0 min,0.473 µM
same,IC50,[1]; pre‐incubation 5 min,0.365 µM
same,IC50,[1]; pre‐incubation 15 min,0.273 µM
same,IC50,[1]; pre‐incubation 30 min,0.221 µM
same,IC50,[1]; pre‐incubation 45 min,0.161 µM
same,IC50,[1]; pre‐incubation 60 min,0.0943 µM
same,k inact/K I,[2],"5,092 M·s^−1"
same,inhibition level above 30 nM,[3]; 1‐ and 3‐hr periods,around 50%
same,IC50,[3]; incubation 1 hr,0.0262 µM
same,IC50,[3]; incubation 3 hr,0.0251 µM
same,IC50,[3]; incubation 24 hr,0.0415 µM
same,detection in cell lysates,[4],undetectable
same,stability in cellular media over time,[4],stable
same,mean % free fraction ± SD,[5],64.3 ± 4.0%
same,inhibition of liver FAAH,[6],25.5%
same,inhibition of brain FAAH,[7],19.2%
same,AEA,[8]; 1 mg·kg^−1 p.o.,89.0 ± 20.6 % of control
same,OEA,[8]; 1 mg·kg^−1 p.o.,114.9 ± 13.36 % of control
same,PEA,[8]; 1 mg·kg^−1 p.o.,123.4 ± 11.2 % of control
same,AEA,[8]; 3 mg·kg^−1 p.o.,83.6 ± 9.1 % of control
same,OEA,[8]; 3 mg·kg^−1 p.o.,121.7 ± 10.2 % of control
same,PEA,[8]; 3 mg·kg^−1 p.o.,138.3 ± 19.4 % of control
same,AEA,[8]; 10 mg·kg^−1 p.o.,86.5 ± 4.8 % of control
same,OEA,[8]; 10 mg·kg^−1 p.o.,147.3 ± 13.8 % of control
same,PEA,[8]; 10 mg·kg^−1 p.o.,205.6 ± 37.0 % of control
same,AEA,[8]; 30 mg·kg^−1 p.o.,95.5 ± 2.5 % of control
same,OEA,[8]; 30 mg·kg^−1 p.o.,234.9 ± 46.8 % of control
same,PEA,[8]; 30 mg·kg^−1 p.o.,382.2 ± 103.5 % of control
same,off‐target activity at the sites studied,[9],some weak activity at just seven sites
same,concentration that completely inhibited the band corresponding to the MW of FAAH,[10],10 µM
"CN(C(=O)n1cnc(-c2ccc[n+]([O-])c2)c1)[C@H]1CC[C@H](O)CC1 [BIA 10‐2639, 3‐(1‐(((1R,4R)‐4‐hydroxycyclohexyl)(methyl)carbamoyl)‐1H‐imidazol‐4‐yl)pyridine 1‐oxide]",brain levels at all time points measured,[11],below the limit of quantification
"CN(C(=O)n1cnc(-c2cccnc2)c1)[C@H]1CC[C@H](O)CC1 [BIA 10‐2631, N‐((1R,4R)‐4‐hydroxycyclohexyl)‐N‐methyl‐4‐(pyridin‐3‐yl)‐1H‐imidazole‐1‐carboxamide]",brain levels at all time points measured,[11],below the limit of quantification
